This is a sample that favours compounds with a hit; in the whole collection about 2.2% have one here.
GalR3 antag = antagonists of human GalR3; O60755; HEK293 GalR3-CNG cAMP membrane potential fluorescence; galR3 body fused to GalR1 C-terminus; inhibition, % at 3 µM; 360,000 tested, 0.44% active; AID 651719;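 active = inhibition above the screen-wide average plus 3 SD, cut at about 13% in these data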;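 also: forskolin and galanin both at EC90 stimulate the cells; cAMP rise reported by CNG channel membrane potential dye signal; 0% = forskolin plus galanin with DMSO and 100% = forskolin alone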
NR2F2 inh = blocks human COUP-TFII nuclear receptor; P24468; HEK293T NGFI-A luciferase reporter, luminescence; inhibition, % at 8.6 µM; 370,000 tested, 0.7% active; AID 686940;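 active = inhibition above a per-plate cutoff, mean inhibition of test wells between control levels plus 3 SD, cut at about 38% in these data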;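 also: cells cotransfected with COUP-TFII expression vector driving the NGFI-A reporter; 0% = median of COUP-TF2 test wells and 100% = reporter-only cells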
Target sequence (P24468 whole entry, looked up): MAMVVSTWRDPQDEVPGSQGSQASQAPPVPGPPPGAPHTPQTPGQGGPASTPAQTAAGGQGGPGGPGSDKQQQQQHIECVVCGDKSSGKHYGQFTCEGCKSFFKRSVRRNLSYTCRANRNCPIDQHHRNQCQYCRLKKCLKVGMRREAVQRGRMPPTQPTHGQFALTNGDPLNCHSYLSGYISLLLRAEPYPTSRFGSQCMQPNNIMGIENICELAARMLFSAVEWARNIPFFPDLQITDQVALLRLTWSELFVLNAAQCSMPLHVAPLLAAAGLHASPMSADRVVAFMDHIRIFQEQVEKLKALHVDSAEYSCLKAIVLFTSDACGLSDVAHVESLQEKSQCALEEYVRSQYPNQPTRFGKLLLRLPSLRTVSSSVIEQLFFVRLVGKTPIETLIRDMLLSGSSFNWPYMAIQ
SMARCA2 act = SMARCA2 function activation, primary screen | MG213 cells, MMTV-luciferase reporter, dexamethasone, overnight | activation, % at 9.1 µM | 370,000 tested, 1% active; in the data active = activation above about 7.8%;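 also: 0% = vehicle wells and 100% = reference activator wells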
NR2E3 ag-1 = activates human photoreceptor nuclear receptor NR2E3 | inhibition of corepressor binding, % at 4.78 µM | Q9Y5X4 | GST-NR2E3/biotin-RetCOR TR-FRET, 1536-well | 320,000 tested, 0.12% active;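 active = percent inhibition above the cutoff of mean plus 3 SD of all tested compounds, set per screening campaign, cut at about 20% in these data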;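 also: 0% = DMSO wells and 100% = biotin wells as full block of FRET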
Target sequence (Q9Y5X4 whole entry, looked up): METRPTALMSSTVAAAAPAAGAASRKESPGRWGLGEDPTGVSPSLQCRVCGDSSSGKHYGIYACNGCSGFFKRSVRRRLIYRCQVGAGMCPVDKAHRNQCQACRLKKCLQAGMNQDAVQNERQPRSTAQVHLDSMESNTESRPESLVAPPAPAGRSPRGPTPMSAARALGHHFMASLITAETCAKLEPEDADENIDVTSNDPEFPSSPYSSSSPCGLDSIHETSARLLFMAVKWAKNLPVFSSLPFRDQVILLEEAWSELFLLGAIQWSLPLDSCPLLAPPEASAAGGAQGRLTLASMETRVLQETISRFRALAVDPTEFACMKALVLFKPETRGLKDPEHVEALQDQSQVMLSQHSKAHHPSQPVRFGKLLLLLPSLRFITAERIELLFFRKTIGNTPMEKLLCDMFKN
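System: GST-NR2E3 and biotin-RetCOR proteins; probe or stimulus: 7 nM biotin-RetCOR; doses: compound at 4.8 µM, single dose; schedule: Compound–protein incubation for 5 h at 4 °C; detection: time-resolved FRET; read-out: percent inhibition; controls: biotin wells as high control, 0.6% DMSO wells as low control; format: 1536-well plates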
NR2E3 ag-2 = activates human NR2E3 receptor | Q9Y5X4 | CHO-S Gal4-NCOR/VP16-NR2E3 two-hybrid, luciferase | inhibition of corepressor binding, % at 3.98 µM | 360,000 tested, 0.35% active | AID 602229;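 active = inhibition above the mean of all tested compounds plus 3 SD, cut at about 70% in these data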;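 also: 0% = DMSO with NR2E3 transfected cells and 100% = cells lacking NR2E3 construct; higher means lower luciferase signal from less NR2E3 corepressor binding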
GalR3 antag conf = GalR3 (human) antagonism, confirmation; shares compounds with GalR3 antag; HEK293 GalR3 CNG cAMP biosensor, membrane potential fluorescence; galR3 fused to GalR1 carboxy tail; challenged with forskolin and galanin at EC90; inhibition, % at 3 µM; 1,600 tested, 59% active;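 active = inhibition above the primary screen's cutoff, the mean inhibition of all screened compounds plus 3 SD, cut at about 13% in these data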;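 also: 0% = forskolin plus galanin and 100% = forskolin alone with DMSO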
CNG parental = counter-screen for GalR3 antagonists: nonspecific agonists in parental HEK-CNG cells; shares compounds with GalR3 antag; HEK293-CNG parental cells, cAMP membrane potential fluorescence; normalised: DMSO wells 0%, forskolin wells 100%; activation, % at 3 µM; 1,600 tested, 10% active; in the data active = activation above about 1.3%
SMARCA2 conf = confirmation of SMARCA2 (BRM) function activators | shares compounds with SMARCA2 act | MG213 cells, MMTV-luciferase with dexamethasone, luminescence, overnight; MG213 cells expressing E1A, Rb sequestered; DMSO wells 0%, reference activator 100% | activation, % at 9.1 µM | 3,500 tested, 30% active;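 active = activation above its plate's cutoff, the mean activation of tested wells plus 3 SD, cut at about 7.9% in these data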
GAL4-VP16 Luc = GAL4-VP16 reporter activation counter-screen. activation, % at 9.1 µM. AID 686939. 3,500 tested, 41% active. HEK293 GAL4-VP16 pG5luc reporter, luciferase luminescence; scaled: DMSO wells 0%, SAHA wells 100%. shares compounds with SMARCA2 act;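 active = activation above the solvent-only control well mean plus 3 SD, averaged across control plates, cut at about 5.2% in these data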
Gal4-VP16 ctr = VP16 inhibition counter-screen for COUP-TFII | HEK293 Gal4-VP16 luciferase reporter, luminescence | inhibition, % at 8.5 µM | shares compounds with NR2F2 inh | 2,500 tested, 25% active; in the data active = inhibition above about 13%
NR2F2 inh conf = confirmation of human COUP-TFII (NR2F2) inhibitors | shares compounds with NR2F2 inh | HEK293 NGFI-A luciferase reporter, luminescence | inhibition, % at 8.5 µM | 2,500 tested, 45% active | AID 687008;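 active = mean inhibition over three repeats above a set limit taken from the earlier primary screen, cut at about 38% in these data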;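 also: 100% = cells given the luciferase reporter alone without the COUP-TF2 vector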
Active calls of the source: *; x = no result shown.

SMILES | GalR3 antag | NR2F2 inh | SMARCA2 act | NR2E3 ag-1 | NR2E3 ag-2 | GalR3 antag conf | CNG parental | others
Cc1ccc(NC(=O)COC(=O)c2ccccc2Nc2ccccc2)cc1 | -4.2 | -3.3 | -3.5 | -0.6 | -19.4 | x | x
C[C@H]1[C@@H](OC(=O)NCc2ccc(C(F)(F)F)cc2)CC[C@@]23CCCN2C(=O)CCC[C@@H]13 | x | 1.0 | x | x | x | x | x
COc1cc(NC(=O)Cc2nn(C)c(=O)c3ccccc23)cc(OC)c1 | 5.3 | 37.2 | -2.1 | 0.6 | 14.3 | x | x
CCOc1ccc(-c2[nH]nc3c2C(c2cccnc2)C(C#N)=C(N)O3)cc1 (centres undefined) | 15.9* | -1.3 | 0.9 | 2.4 | -17.3 | -1.4 | 0.3
C=CCNCc1ccc(OC)cc1OC | x | 10.9 | -0.4 | x | x | x | x
CCN(CC)S(=O)(=O)c1cccc(NC(=O)COC(=O)c2n[nH]c(=O)c3ccccc23)c1 | 14.9* | -3.6 | 1.2 | 2.9 | -9.9 | 50.5* | -1.3
CC(=O)Nc1ccc(S(=O)(=O)Oc2ccc(N3C(=O)C4CCCCC4C3=O)cc2)cc1 (centres undefined) | 42.0* | 34.3 | -5.8 | 0.9 | 39.3 | 38.9* | -1.0
O=C(O)CNC(=S)N(Cc1ccccc1Cl)C1CCCCC1 | 14.4* | -14.5 | -1.7 | 4.3 | 3.6 | -0.1 | -0.2
O=C(C1CC1)N1CCC(Oc2cccc(C(=O)N3CCCCC3CCO)c2)CC1 (centres undefined) | -1.0 | -7.5 | -3.1 | 0.3 | 2.1 | x | x
Cc1csc(NC(=O)c2ccc(OCC3CCCO3)cc2)n1 (centres undefined) | -6.5 | -17.7 | 1.1 | 0.5 | -92.5 | x | x
CCCCCCCCN1C(=O)N2Cc3cc(OC)ccc3C2CS1(=O)=O (centres undefined) | x | -2.1 | -2.9 | x | x | x | x
C=CCN(C(=O)[C@@H](C1CC1)[C@@H](O)c1ccc(Cl)cc1)c1ccccc1 | x | 1.9 | -2.7 | x | x | x | x
COc1cccc(-c2[nH]nc3c2C(c2ccoc2)C(C#N)=C(N)O3)c1 (centres undefined) | 7.0 | 19.2 | 6.5 | -2.0 | 17.7 | x | x
COc1ccc(/C=N/NC(=O)C(C)Sc2ccccn2)cc1[N+](=O)[O-] (centres undefined) | 19.3* | -4.7 | -1.4 | 2.5 | -32.4 | 3.3 | -0.1
CC1(C)CC(N2CCCCC2)=CC(=[N+]2CCCCC2)C1 | 47.2* | 66.5* | -6.9 | 1.6 | -5.7 | 12.6* | 0.4 | Gal4-VP16 ctr=8.6;NR2F2 inh conf=50.8*
COC(=O)[C@@H](CC(C)C)CP(=O)(OC)[C@@H](C)NC(=O)OCc1ccccc1 (some centres undefined) | x | -2.6 | -1.1 | x | x | x | x
COc1cc(-c2cnc3c(NC=O)cc(-c4ccccc4Cl)cn23)cc(OC)c1OC | 19.2* | -86.6 | 3.9 | x | -8.5 | 26.0* | 1.6*
O=C(NCc1cccs1)O[C@H]1CC[C@@]23CCCN2C(=O)CCC[C@H]3C1 | x | -6.5 | x | x | x | x | x
N#CC1=C(N)Oc2n[nH]c(-c3ccccc3)c2C1c1cccc(OC(=O)N2CCOCC2)c1 (centres undefined) | 28.2* | 4.3 | -3.4 | 3.8 | 6.4 | 4.7 | 0.6
COc1ccc(C2C(C(=O)Nc3cc(OC)c(OC)c(OC)c3)CCC(=O)N2c2ccc(OC)cc2)cc1 (centres undefined) | x | 14.3 | 0.7 | x | x | x | x
CSCCC(NC(=O)OCc1ccccc1)C(=O)NC(Cc1c[nH]c2ccccc12)C(=O)O (centres undefined) | -3.7 | -5.2 | -2.7 | x | x | x | x
COc1ccc(CNC(=O)CN(C(=O)CCC(=O)Nc2ccccn2)c2cccc(C)c2)cc1 | 13.5* | -5.1 | 0.7 | -0.8 | -32.1 | 29.5* | 1.3*
O=C(NC(=S)NC(=O)c1ccccc1F)c1ccccc1F | 17.7* | -5.3 | 10.0* | 2.7 | 12.2 | 4.9 | 0.5 | SMARCA2 conf=0.4;GAL4-VP16 Luc=1.9
Cc1ccc(C2C(C(=O)c3cc4ccccc4o3)=C(O)C(=O)N2CCN(C)C)o1 (centres undefined) | -1.5 | 3.7 | 0.6 | x | -13.7 | x | x
COc1ccc(CN2C/C(=C/c3ccc(C)cc3)N3C(=O)C[C@@H](c4ccccc4)N=C23)c(OC)c1 | x | -10.8 | -4.5 | x | x | x | x
SMILES | GalR3 antag | NR2F2 inh | SMARCA2 act | NR2E3 ag-1 | NR2E3 ag-2 | GalR3 antag conf | CNG parental | others
O=C(Nc1nnc(SCc2ccc(F)cc2)s1)c1cccnc1Cl | -2.0 | -5.1 | -2.7 | 2.3 | 5.6 | x | x
CCOC(=O)c1c(C)c2c(n1C)CCC/C2=N\O | 65.9* | -33.2 | 0.1 | -1.0 | -5.9 | 32.3* | 0.0
CC(C)[C@H](NC(=O)[C@@H]1CCCN1)C(=O)N1CCC2CCN(S(=O)(=O)c3ccccc3)CC21 (some centres undefined) | x | 7.2 | -5.2 | x | x | x | x
CC(C)(C)c1ccc(-c2nc(NCc3cccnc3)c3ccccc3n2)cc1 | -4.9 | -12.0 | 3.6 | 0.1 | -60.5 | x | x
COc1ccccc1OCc1ccc(C(=O)OCC2CCCO2)o1 (centres undefined) | 14.6* | -12.1 | -2.5 | -0.4 | -15.9 | 2.7 | -0.2
CN1[C@H](Cc2ccccc2)COc2cccc(F)c2S1(=O)=O | x | -22.9 | -2.9 | x | x | x | x
COc1cc2c(cc1OC)-c1cc(Nc3ccccc3Br)nc(=O)n1CC2 | 48.9* | -34.7 | 12.7* | 0.5 | -28.2 | 60.7* | 1.2 | SMARCA2 conf=8.6*;GAL4-VP16 Luc=15.6*
Cc1cc(-c2cn3ccccc3n2)c(C)n1-c1ccccc1 | 13.3* | -17.3 | 10.2* | 3.6 | -96.7 | 4.2 | 0.1 | SMARCA2 conf=5.5;GAL4-VP16 Luc=8.2*
CCc1ccc(NC(=O)c2n[nH]c(=O)c3ccccc23)cc1 | 14.7* | -38.0 | 8.6* | -0.9 | -79.7 | 3.6 | 0.2 | SMARCA2 conf=6.5;GAL4-VP16 Luc=6.3*
COc1cc2c(cc1OC)-c1cc(Nc3ccc(C)cc3)nc(=O)n1CC2 | 45.0* | -6.1 | 9.9* | 0.3 | 5.3 | 58.8* | 0.3 | SMARCA2 conf=9.2*;GAL4-VP16 Luc=4.5
COc1ccc(/C=N/NC(=O)C(=O)N2CCCCCC2)cc1[N+](=O)[O-] | 16.5* | -9.4 | -0.8 | -1.6 | 5.3 | 21.7* | 0.1
COc1ccc(C2=Nn3c(nnc3-c3ccccc3OC)SC2)cc1OC | 38.3* | -117.2 | 15.5* | -2.1 | 32.3 | 46.0* | 1.5* | SMARCA2 conf=15.9*;GAL4-VP16 Luc=12.1*
O=C(Nc1ccccc1)c1nn(-c2cccc(C(F)(F)F)c2)ccc1=O | 45.2* | -2.2 | 3.2 | 2.8 | -29.2 | 50.3* | 0.2
